Measured values published in ChEMBL document CHEMBL5107944, “Rational design of selective inhibitors of PARP4” (RSC Med Chem, 2021).

Key:
[1] = target: T1, Protein mono-ADP-ribosyltransferase PARP15 (Homo sapiens, UniProt Q460N3); test: (§1) Inhibition of N-terminal His-tagged human PARP15 catalytic domain expressed in Escherichia coli BL21 (DE3) preincubated with 6-a-NAD+ for 5 to 10 mins followed by enzyme addition and measured after 60 mins using NAD+ as substrate byHRP based chemiluminescence assay
T1 sequence (Q460N3 whole entry): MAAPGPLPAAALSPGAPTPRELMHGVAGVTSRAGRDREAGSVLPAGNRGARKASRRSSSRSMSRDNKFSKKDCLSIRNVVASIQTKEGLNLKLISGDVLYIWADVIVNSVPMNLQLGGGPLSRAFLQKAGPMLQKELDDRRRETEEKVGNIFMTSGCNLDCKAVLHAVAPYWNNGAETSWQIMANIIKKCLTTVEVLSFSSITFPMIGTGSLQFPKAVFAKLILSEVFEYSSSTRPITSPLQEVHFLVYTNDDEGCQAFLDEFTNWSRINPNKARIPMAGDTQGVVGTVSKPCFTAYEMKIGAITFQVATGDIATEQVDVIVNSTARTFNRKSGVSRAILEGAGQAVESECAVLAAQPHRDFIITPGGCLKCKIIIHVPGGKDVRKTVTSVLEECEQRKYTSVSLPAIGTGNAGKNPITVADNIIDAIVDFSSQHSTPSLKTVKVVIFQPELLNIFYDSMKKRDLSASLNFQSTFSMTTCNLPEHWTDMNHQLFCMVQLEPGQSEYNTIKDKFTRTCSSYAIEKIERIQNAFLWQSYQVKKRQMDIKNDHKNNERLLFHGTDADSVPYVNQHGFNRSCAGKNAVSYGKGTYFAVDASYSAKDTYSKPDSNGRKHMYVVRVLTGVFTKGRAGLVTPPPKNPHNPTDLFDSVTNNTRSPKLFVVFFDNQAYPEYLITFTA
Method in brief: (§2)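 Plate-based PASTA assay. His6-SRPK2 is captured on nickel-coated wells as the ADP-ribosylation substrate in HEPES pH 7.5 buffer with NaCl, MgCl2 and TCEP. Recombinant PARP is added at 4–400 nM (2×). Inhibitor (0–200 μM) is premixed with 200 μM 6-a-NAD+ (2×) and reacted 60 min at 30 °C. Incorporated label is click-conjugated to biotin-azide and detected with streptavidin-HRP by chemifluorescence (ex 570/em 600). IC50 is the mean of ≥3 independent assays.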

[2] = target: Protein mono-ADP-ribosyltransferase PARP4 (Homo sapiens, UniProt Q9UKK3); test: as §1, with “His-tagged recombinant” for “His-tagged”, “PARP4 brct-catalytic” for “PARP15 catalytic”, “domain (369 to 573 residues)” for “domain”; method in brief: as §2
[3] = target: Poly [ADP-ribose] polymerase 2 (Homo sapiens, UniProt Q9UGN5); test: Inhibition of N-terminal His-tagged full length human PARP2 expressed in Escherichia coli BL21 (DE3) preincubated with 6-a-NAD+ for 5 to 10 mins followed by enzyme addition and measured after 60 mins using NAD+ as substrate byHRP based chemiluminescence assay; method in brief: as §2
[4] = target: Poly [ADP-ribose] polymerase 1 (Homo sapiens, UniProt P09874); test: Inhibition of N-terminal His-tagged full length human PARP1 expressed in Escherichia coli BL21 (DE3) preincubated with 6-a-NAD+ for 5 to 10 mins followed by enzyme addition and measured after 60 mins using NAD+ as substrate byHRP based chemiluminescence assay; method in brief: as §2
[5] = target: T2, Protein mono-ADP-ribosyltransferase PARP11 (Homo sapiens, UniProt Q9NR21); test: Inhibition of N-terminal His-tagged full length human PARP11 expressed in Escherichia coli BL21 (DE3) preincubated with 6-a-NAD+ for 5 to 10 mins followed by enzyme addition and measured after 60 mins using NAD+ as substrate byHRP based chemiluminescence assay; method in brief: as §2
T2 sequence (Q9NR21 whole entry): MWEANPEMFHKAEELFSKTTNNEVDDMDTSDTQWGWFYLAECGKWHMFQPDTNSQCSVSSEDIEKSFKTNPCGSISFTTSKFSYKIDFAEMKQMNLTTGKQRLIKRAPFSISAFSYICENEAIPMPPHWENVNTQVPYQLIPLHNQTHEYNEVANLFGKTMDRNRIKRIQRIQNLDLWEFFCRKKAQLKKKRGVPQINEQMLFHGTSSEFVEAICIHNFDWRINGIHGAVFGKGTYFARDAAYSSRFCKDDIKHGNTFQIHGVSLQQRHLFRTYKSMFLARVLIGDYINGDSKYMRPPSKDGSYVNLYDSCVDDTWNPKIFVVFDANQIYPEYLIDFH

Protein mono-ADP-ribosyltransferase PARP4, sequence (Q9UKK3 whole entry, the tested form may be a part): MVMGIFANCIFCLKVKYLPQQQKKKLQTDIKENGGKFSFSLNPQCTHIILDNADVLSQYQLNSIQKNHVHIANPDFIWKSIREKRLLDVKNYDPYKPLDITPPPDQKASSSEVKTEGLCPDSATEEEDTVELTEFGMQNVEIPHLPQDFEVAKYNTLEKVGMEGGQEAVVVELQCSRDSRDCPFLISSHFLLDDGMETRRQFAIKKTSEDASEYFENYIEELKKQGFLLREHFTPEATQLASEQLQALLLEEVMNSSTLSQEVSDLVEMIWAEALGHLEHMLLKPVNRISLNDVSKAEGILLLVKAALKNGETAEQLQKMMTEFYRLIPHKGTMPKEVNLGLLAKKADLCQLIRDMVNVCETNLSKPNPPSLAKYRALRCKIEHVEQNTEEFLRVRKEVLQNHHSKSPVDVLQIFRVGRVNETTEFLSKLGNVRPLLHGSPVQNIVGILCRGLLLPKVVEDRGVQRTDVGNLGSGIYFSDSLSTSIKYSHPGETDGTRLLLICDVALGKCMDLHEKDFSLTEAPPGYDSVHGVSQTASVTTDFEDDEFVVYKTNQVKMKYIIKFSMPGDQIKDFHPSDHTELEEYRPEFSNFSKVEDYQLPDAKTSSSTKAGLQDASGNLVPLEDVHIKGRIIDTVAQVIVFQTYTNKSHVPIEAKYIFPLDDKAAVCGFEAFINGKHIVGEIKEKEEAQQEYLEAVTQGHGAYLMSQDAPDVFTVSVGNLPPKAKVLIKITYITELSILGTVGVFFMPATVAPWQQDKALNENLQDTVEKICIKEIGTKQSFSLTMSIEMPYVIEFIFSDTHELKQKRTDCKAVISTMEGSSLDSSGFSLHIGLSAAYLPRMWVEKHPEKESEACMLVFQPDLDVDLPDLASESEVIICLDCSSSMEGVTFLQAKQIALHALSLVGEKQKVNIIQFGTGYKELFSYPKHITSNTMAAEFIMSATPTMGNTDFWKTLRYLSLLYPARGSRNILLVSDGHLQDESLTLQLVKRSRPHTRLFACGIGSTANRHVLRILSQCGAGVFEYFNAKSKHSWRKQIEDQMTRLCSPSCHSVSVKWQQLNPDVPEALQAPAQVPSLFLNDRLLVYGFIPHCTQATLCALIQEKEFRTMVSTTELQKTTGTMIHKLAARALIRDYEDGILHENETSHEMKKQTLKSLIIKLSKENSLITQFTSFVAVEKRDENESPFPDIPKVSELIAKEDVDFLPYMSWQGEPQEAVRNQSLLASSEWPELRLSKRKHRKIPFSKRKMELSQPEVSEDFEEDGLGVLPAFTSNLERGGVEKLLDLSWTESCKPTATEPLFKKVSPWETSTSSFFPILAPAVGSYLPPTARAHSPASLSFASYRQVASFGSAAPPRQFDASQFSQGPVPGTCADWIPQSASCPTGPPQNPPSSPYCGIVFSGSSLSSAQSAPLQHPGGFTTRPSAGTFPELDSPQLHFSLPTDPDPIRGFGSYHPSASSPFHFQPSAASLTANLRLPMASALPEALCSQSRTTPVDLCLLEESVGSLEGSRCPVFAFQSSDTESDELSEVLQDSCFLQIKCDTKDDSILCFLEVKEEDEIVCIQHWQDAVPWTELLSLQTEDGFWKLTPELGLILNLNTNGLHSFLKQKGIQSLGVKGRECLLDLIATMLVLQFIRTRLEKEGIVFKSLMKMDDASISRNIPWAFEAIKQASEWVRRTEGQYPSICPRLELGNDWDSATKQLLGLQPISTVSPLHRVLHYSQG
Poly [ADP-ribose] polymerase 1, sequence (P09874 whole entry): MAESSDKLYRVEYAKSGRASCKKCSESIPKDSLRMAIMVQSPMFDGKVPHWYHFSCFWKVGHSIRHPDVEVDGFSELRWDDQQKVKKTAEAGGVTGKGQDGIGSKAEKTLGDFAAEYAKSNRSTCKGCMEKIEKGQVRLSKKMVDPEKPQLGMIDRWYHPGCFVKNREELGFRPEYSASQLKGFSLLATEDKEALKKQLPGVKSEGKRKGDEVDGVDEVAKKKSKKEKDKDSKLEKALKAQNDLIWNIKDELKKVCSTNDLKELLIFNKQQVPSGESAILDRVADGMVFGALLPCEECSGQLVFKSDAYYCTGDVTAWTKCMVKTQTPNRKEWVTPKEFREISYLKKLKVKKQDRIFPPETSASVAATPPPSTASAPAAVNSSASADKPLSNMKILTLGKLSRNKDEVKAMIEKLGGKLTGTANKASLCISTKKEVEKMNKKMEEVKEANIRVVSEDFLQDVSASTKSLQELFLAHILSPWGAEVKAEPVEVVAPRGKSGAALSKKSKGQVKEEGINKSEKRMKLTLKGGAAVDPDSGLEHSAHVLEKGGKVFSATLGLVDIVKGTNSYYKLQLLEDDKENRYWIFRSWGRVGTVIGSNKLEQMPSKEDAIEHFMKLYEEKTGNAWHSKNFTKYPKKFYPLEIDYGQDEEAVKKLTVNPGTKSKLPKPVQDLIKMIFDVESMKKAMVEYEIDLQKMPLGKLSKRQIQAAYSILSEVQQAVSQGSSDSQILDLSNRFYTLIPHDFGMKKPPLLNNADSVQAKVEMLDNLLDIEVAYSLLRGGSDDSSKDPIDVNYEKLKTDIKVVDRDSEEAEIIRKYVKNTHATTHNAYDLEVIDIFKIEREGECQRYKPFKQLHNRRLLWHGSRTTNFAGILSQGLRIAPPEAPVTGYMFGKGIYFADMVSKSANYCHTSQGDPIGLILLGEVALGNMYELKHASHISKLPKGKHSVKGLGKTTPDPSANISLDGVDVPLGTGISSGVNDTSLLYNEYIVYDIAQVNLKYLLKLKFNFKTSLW
Poly [ADP-ribose] polymerase 2, sequence (Q9UGN5 whole entry): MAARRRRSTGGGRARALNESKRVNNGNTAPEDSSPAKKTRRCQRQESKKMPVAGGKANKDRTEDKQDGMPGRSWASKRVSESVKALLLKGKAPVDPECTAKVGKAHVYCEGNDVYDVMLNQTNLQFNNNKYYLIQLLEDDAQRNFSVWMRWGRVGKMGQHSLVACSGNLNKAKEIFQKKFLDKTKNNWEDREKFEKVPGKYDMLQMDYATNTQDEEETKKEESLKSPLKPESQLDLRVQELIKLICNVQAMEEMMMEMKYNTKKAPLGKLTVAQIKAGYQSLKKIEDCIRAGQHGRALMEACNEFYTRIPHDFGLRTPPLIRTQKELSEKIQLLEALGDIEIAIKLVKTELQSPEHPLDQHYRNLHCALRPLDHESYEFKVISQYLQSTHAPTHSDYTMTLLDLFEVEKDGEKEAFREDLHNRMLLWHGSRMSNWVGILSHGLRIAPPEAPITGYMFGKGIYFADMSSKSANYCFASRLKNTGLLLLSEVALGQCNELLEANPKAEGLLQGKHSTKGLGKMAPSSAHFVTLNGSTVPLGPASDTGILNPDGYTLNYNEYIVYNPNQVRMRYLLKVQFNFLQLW

CC#Cc1cc(C)c2nc(CSc3ncccn3)[nH]c(=O)c2c1
IC50 [1]: 3300 nM

Cc1cc(Br)cc2c(=O)[nH]c(CSc3ccc(C(=O)O)cc3)nc12
IC50 [2]: 1900 nM

Cc1cc(Br)cc2c(=O)[nH]c(CSc3ncccn3)nc12
IC50 [3]: 2000 nM | IC50 [2]: 800 nM | IC50 [4]: 2500 nM

Cc1cc(I)cc2c(=O)[nH]c(CSc3ncccn3)nc12
IC50 [2]: 2700 nM

Cc1cccc2c(=O)[nH]c(CSc3ncccn3)nc12
IC50 [3]: 800 nM | IC50 [5]: 200 nM

Cc1cc(C)c2nc(CSc3ncccn3)[nH]c(=O)c2c1
IC50 [2]: 500 nM | IC50 [4]: 100 nM

Cc1cc(I)cc2c(=O)[nH]c(CSc3ccc(C(=O)O)cc3)nc12
IC50 [2]: 800 nM
